ChEMBL document CHEMBL3813699, “Structure-Activity Relationships of a Diverse Class of Halogenated Phenazines That Targets Persistent, Antibiotic-Tolerant Bacterial Biofilms and Mycobacterium tuberculosis” (J Med Chem, 2016)
Converted amounts (≈) assume the structure as drawn.

Columns and labels:
Staphylococcus aureus [1] = assay: Ratio of MIC for methicillin-resistant Staphylococcus aureus clinical isolate 2 in absence and presence of Cu2+; format: functional
Staphylococcus aureus [2] = assay: Antibacterial activity against methicillin-resistant Staphylococcus aureus clinical isolate 2 incubated for 16 hrs by broth microdilution method; format: functional; details: isolate 2, 16 h
Staphylococcus aureus [3] = assay: Antibacterial activity against methicillin-resistant Staphylococcus aureus clinical isolate 2 incubated for 16 hrs by broth microdilution method in presence of Fe2+; format: functional; details: isolate 2, 16 h
Staphylococcus aureus [4] = assay: Antibacterial activity against methicillin-resistant Staphylococcus aureus clinical isolate 2 incubated for 16 hrs by broth microdilution method in presence of Cu2+; format: functional; details: isolate 2, 16 h
[5] = tested on: Staphylococcus epidermidis; assay: Antibacterial activity against Staphylococcus epidermidis ATCC 12228 incubated for 16 to 18 hrs by broth microdilution method; format: functional
Staphylococcus aureus [6] = assay: Antibiofilm activity against methicillin-resistant Staphylococcus aureus isolate 2 assessed as biofilm eradication incubated for 24 hrs by CBD assay; format: functional; details: for MBC: Staphylococcus aureus, isolate 2, 24 h
Method in brief: (§1)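 Calgary Biofilm Device: pegs inoculated with mid-log culture diluted 1,000-fold in TSB + 0.5% glucose, 24 h 37 °C; washed pegs challenged with 2-fold dilutions 24 h 37 °C; pegs moved to fresh TSBG 24 h; MBEC = lowest concentration leaving no turbidity; 2–6 independent experiments.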

[7] = tested on: Staphylococcus epidermidis; assay: Antibacterial activity against methicillin-resistant Staphylococcus epidermidis ATCC 35984 incubated for 16 to 18 hrs by broth microdilution method; format: functional
Staphylococcus aureus [8] = assay: Ratio of MBEC to MBC for methicillin-resistant Staphylococcus aureus clinical isolate 2 biofilm eradication; format: functional
Method in brief: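 From the same CBD challenge plate, MBC taken by subculturing 20 µL into 180 µL TSBG overnight at 37 °C (no turbidity); MBEC from recovered pegs in fresh TSBG 24 h; ratio MBEC:MBC against MRSA-2.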

Staphylococcus aureus [9] = assay: Antibacterial activity against methicillin-resistant Staphylococcus aureus clinical isolate 2 incubated for 16 to 18 hrs by broth microdilution method; format: functional
[10] = tested on: Staphylococcus epidermidis; assay: Antibacterial activity against methicillin-resistant Staphylococcus epidermidis ATCC 35984 assessed as biofilm eradication incubated for 24 hrs by CBD assay; format: functional; details: for MBC: Staphylococcus epidermidis, ATCC 35984, 24 h; method in brief: as §1
[11] = Induction of hemolysis in human RBC at 200 uM incubated for 1 hr; format: cell-based, Erythrocyte; details: red blood cells, read-out: Activity
Method in brief: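 Human RBCs (EDTA), washed three times in Tris-buffered saline pH 7.2; 2% hRBC with compound at final 200 µM, 1 h 37 °C; supernatant OD405; % hemolysis relative to DMSO (0%) and Triton X (100%).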

Enterococcus faecium [12] = assay: Antibacterial activity against vancomycin-resistant Enterococcus faecium ATCC 700221 incubated for 16 to 18 hrs by broth microdilution method; format: functional
Staphylococcus aureus [13] = assay: Antibacterial activity against methicillin-resistant Staphylococcus aureus BAA-44 incubated for 16 to 18 hrs by broth microdilution method; format: functional
Staphylococcus aureus [14] = assay: Antibacterial activity against methicillin-resistant Staphylococcus aureus clinical isolate 2 incubated for 16 hrs by broth microdilution method in presence of tiron; format: functional; details: isolate 2, 16 h
HeLa = assay: Cytotoxicity against human HeLa cells after 24 hrs by LDH release assay; format: cell-based
Method in brief: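 HeLa in DMEM + 10% FBS, 37 °C 5% CO2, at 70–80% confluence treated with 25, 50, 100 µM for 24 h; DMSO vehicle; Triton X-100 2% v/v max-LDH control, medium-only negative; supernatant with LDH reaction mix 30 min room temperature, stopped, absorbance 490 nm.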

Staphylococcus aureus [15] = assay: Ratio of MIC for methicillin-resistant Staphylococcus aureus clinical isolate 2 in absence and presence of tiron; format: functional; design: scale not given here
Staphylococcus aureus [16] = assay: Antibacterial activity against Staphylococcus aureus ATCC 25923 incubated for 16 to 20 hrs by broth microdilution method; format: functional
[17] = tested on: Staphylococcus epidermidis; assay: Antibacterial activity against Staphylococcus epidermidis ATCC 12228 incubated for 16 to 20 hrs by broth microdilution method; format: functional
Enterococcus faecium [18] = assay: Antibiofilm activity against […]-resistant Enterococcus faecium ATCC 700221 assessed as biofilm eradication incubated for 24 hrs by CBD assay; format: functional; details: for MBC: Enterococcus faecium, ATCC 700221, 24 h; method in brief: as §1
Staphylococcus aureus [19] = assay: Antibacterial activity against methicillin-resistant Staphylococcus aureus BAA-1707 incubated for 16 to 18 hrs by broth microdilution method; format: functional
[20] = tested on: Mycobacterium tuberculosis; assay: Antibacterial activity against Mycobacterium tuberculosis H37Ra ATCC 25177 after 7 days by two-fold serial dilution method; format: functional; details: H37Ra ATCC 25177, 168 h
[21] = Metal chelating activity assessed as soluble Fe2+-compound complex formation by UV-vis spectroscopic analysis; format: physicochemical
Method in brief: (§2)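 UV-vis monitoring after adding 0.5 equivalents CuSO4 or ammonium iron(II) sulfate to stirred 10 mM ligand in DMSO; Cu stoichiometry from free ligand remaining after 2 h room-temperature stirring with varying CuSO4 in methanol, filtered, redissolved in DMSO, A440 against calibration curve.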

[22] = Metal chelating activity assessed as soluble Cu2+-compound complex formation by UV-vis spectroscopic analysis; format: physicochemical; method in brief: as §2
Staphylococcus aureus [23] = assay: Antibiofilm activity against methicillin-resistant Staphylococcus aureus BAA-1707 assessed as biofilm eradication incubated for 24 hrs by CBD assay; format: functional; method in brief: as §1
Staphylococcus aureus [24] = assay: Antibiofilm activity against methicillin-resistant Staphylococcus aureus BAA-44 assessed as biofilm eradication incubated for 24 hrs by CBD assay; format: functional; method in brief: as §1

| Compound | MIC (Staphylococcus aureus [2]) [µM] | MIC (Staphylococcus aureus [3]) [µM] | MIC (Staphylococcus aureus [4]) [µM] | MIC [5] [µM] | MBEC (Staphylococcus aureus [6]) [µM] | MBC (Staphylococcus aureus [6]) [µM] | MIC [7] [µM] | MBEC [10] [µM] | MBC [10] [µM] | MIC (Enterococcus faecium [12]) [µM] | IC50 (HeLa) [µM] | other results |
| --- | --- | --- | --- | --- | --- | --- | --- | --- | --- | --- | --- | --- |
| CN(C)[C@@H]1C(O)=C(C(N)=O)C(=O)[C@@]2(O)C(O)=C3C(=O)c4c(O)cccc4[C@@](C)(O)[C@H]3C[C@@H]12 [TETRACYCLINE] | 1.17 (≈ 0.52 µg/mL) | 18.8 | 1.56 |  |  |  |  |  |  |  |  | Ratio (Staphylococcus aureus [1]): <2 |
| CO[C@H]1/C=C/O[C@@]2(C)Oc3c(C)c(O)c4c(O)c(c(/C=N/N5CCN(C)CC5)c(O)c4c3C2=O)NC(=O)/C(C)=C\C=C\[C@H](C)[C@H](O)[C@@H](C)[C@@H](O)[C@@H](C)[C@H](OC(C)=O)[C@@H]1C [RIFAMPIN] |  |  |  | 0.1 (≈ 0.0823 µg/mL) | 46.9 | 2 (≈ 1.65 µg/mL) | 0.1 (≈ 0.0823 µg/mL) | 15.6 | 3 (≈ 2.47 µg/mL) |  |  | Ratio (Staphylococcus aureus [8]): >23; MIC (Staphylococcus aureus [9]): 0.1 µM (≈ 0.0823 µg/mL) |
| Oc1c(Cl)cc(Br)c2nc3cc(Br)c(Br)cc3nc12 | 3.13 (≈ 1.46 µg/mL) |  | > 100 | 0.08 (≈ 0.0374 µg/mL) | 25 | 25 (≈ 11.7 µg/mL) | 0.3 (≈ 0.14 µg/mL) | 3.13 | 1.56 (≈ 0.729 µg/mL) | 0.39 (≈ 0.182 µg/mL) | > 100 | hemolysis at 1 h, 200 µM [11]: 2.1%; MIC (Staphylococcus aureus [13]): 25 µM (≈ 11.7 µg/mL); MIC (Staphylococcus aureus [9]): 12.5 µM (≈ 5.84 µg/mL); MIC (Staphylococcus aureus [14]): 0.2 µM |
| Oc1cccc2cccnc12 [OXYQUINOLINE] | 6.25 (≈ 0.907 µg/mL) | 6.25 | 3.13 |  |  |  |  |  |  |  |  | Ratio (Staphylococcus aureus [15]): 16; Ratio (Staphylococcus aureus [1]): <2; MIC (Staphylococcus aureus [14]): > 100 µM |
| Oc1c(Br)ccc2nc3ccccc3nc12 |  |  |  |  |  |  |  |  |  |  |  | MIC (Staphylococcus aureus [16]): 6.25 µM (≈ 1.72 µg/mL); MIC [17]: 1.7 µg/mL (≈ 6.18 µM) |
| Cc1ccc2c(Br)cc(Br)c(O)c2n1 [BROQUINALDOL] |  |  |  | 0.78 (≈ 0.247 µg/mL) | 188 | 23.5 (≈ 7.45 µg/mL) | 0.3 (≈ 0.0951 µg/mL) | 93.8 | 9.38 (≈ 2.97 µg/mL) | 2.35 (≈ 0.745 µg/mL) | > 100 | MBEC (Enterococcus faecium [18]): 1.5 µM; MBC (Enterococcus faecium [18]): 2 µM (≈ 0.634 µg/mL); MIC (Staphylococcus aureus [19]): 0.78 µM (≈ 0.247 µg/mL); MIC [20]: 25 µM (≈ 7.92 µg/mL); Activity [21]: Active; Activity [22]: Active; MIC (Staphylococcus aureus [13]): 0.78 µM (≈ 0.247 µg/mL) |
| Oc1c(Br)cc(I)c2nc3ccccc3nc12 |  | 6.25 | 50 |  | 62.5 | 31.3 (≈ 12.6 µg/mL) |  | 188 | 11.7 (≈ 4.69 µg/mL) | 6.25 (≈ 2.51 µg/mL) | > 100 | MBEC (Enterococcus faecium [18]): 5.9 µM; MBC (Enterococcus faecium [18]): 3 µM (≈ 1.2 µg/mL); hemolysis at 1 h, 200 µM [11]: 2.9%; MBEC (Staphylococcus aureus [23]): 93.8 µM; MBC (Staphylococcus aureus [23]; Staphylococcus aureus, BAA-1707, 24 h): 23.5 µM (≈ 9.42 µg/mL); MBEC (Staphylococcus aureus [24]): 93.8 µM; MBC (Staphylococcus aureus [24]; Staphylococcus aureus, BAA-44, 24 h): 46.9 µM (≈ 18.8 µg/mL) |
